Molecules are shown by their SMILES. Converted amounts (≈) assume the structure as drawn. The source made the active and inactive calls. The rule behind the calls is not given here. Where only a bound is given, the exact number is not on record here.

From ChEMBL document CHEMBL3785055, “Arginine-linked neomycin B dimers: synthesis, rRNA binding, and resistance enzyme activity” (Medchemcomm, 2016) come the findings set out here.

Experiment [1] can be described thus: Selectivity factor, ratio of IC50 for human rRNA A-site to IC50 for Escherichia coli rRNA A-site. In a few lines:
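Ratio from F-NEO displacement titrations, 0.002–2.0 μM compound against 0.1 μM F-NEO:A-site complex (485/535 nm). Measured IC50 stands in for the unmeasurable competition constants in Kd(human)/Kd(E. coli) = 5.75 × K(E. coli)/K(human). Buffer 10 mM HEPES, 50 mM NaCl, 0.4 mM EDTA, pH 7.0.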

Experiment [2] has as its system Staphylococcus aureus. The experiment is described as follows: Antibacterial activity against Staphylococcus aureus ATCC 25923 after 16 to 20 hrs by MTT assay. Type of experiment: functional. The method in brief:
(§1)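 Strains grown in LB 24 h at 37 °C, 250 rpm; overnight culture diluted 1:1000, grown 4 h, diluted 1:1000 again and added to microplates. Incubation 16–20 h at 37 °C; growth read visually and with MTT (1 mg/mL).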
Background: Tetrazolium dyes change colour on reduction, which living cells bring about.

For experiment [3], the system named is Bacillus cereus. The experiment is described as follows: Antibacterial activity against Bacillus cereus ATCC 11778 after 16 to 20 hrs by MTT assay. It is filed as functional. In a few lines: as §1
Experiment [4] relates to Mycobacterium tuberculosis. The experiment is described as follows: Activity at Mycobacterium tuberculosis AAC(2')-1c at 100 uM in presence of AcCoA by Ellmans method relative to NEO. The method in brief: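 N-acetylation by AAC(2')-Ic (0.125 μM enzyme) of 100 μM compound with 150 μM AcCoA and 2 mM DTNB in 100 mM buffer, 25 °C. Thiol release followed at 412 nm (ε = 14,150 M⁻¹cm⁻¹). Rates normalized to neomycin B, triplicate.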

Experiment [5] is described as follows: Displacement of F-NEO from Escherichia coli rRNA A-site by fluorescence assay.
Experiment [6] can be described thus: Displacement of F-NEO from human rRNA A-site by fluorescence assay.
Experiment [7] relates to Escherichia coli. The experiment is described as follows: Activity at Escherichia coli AAC(3)-4 at 100 uM in presence of AcCoA by Ellmans method relative to NEO. In a few lines: (§2)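 Acetylation followed by Ellman's method at 412 nm, 2 mM DTNB, 100 μM compound, 25 °C, triplicate, rates normalized to NEO. AcCoA 500 μM for Eis, 150 μM for AAC(3)-IV; enzyme 0.5 μM for Eis, 0.125 μM for AAC(3)-IV; 50 mM buffer.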
Background: Ellman's reagent forms a yellow product with free thiols.

Experiment [8] is described as follows: Activity at APH(3')-1a (unknown origin) at 100 uM in presence of […] by […] relative to NEO.
Experiment [9] relates to Staphylococcus epidermidis. The experiment is described as follows: Antibacterial activity against Staphylococcus epidermidis ATCC 12228 after 16 to 20 hrs by MTT assay. It is filed as functional. The method in brief: as §1
A short description of experiment [10]: Activity at Eis (unknown origin) at 100 uM in presence of AcCoA by Ellmans method relative to NEO. The method in brief:
as §2

Experiment [11] deals with Staphylococcus aureus. The experiment is described as follows: Activity at Staphylococcus aureus APH(2'')-1a at 100 uM in presence of […] by […] relative to NEO.
In experiment [12] the test system is Staphylococcus aureus. The experiment is described as follows: Activity at Staphylococcus aureus AAC(6')-1e/APH(2'')-1a in presence of AcCoA by Ellmans method relative to NEO.

Usually MIC stands for the lowest concentration found to suppress growth. The low end stands for inhibition by little substance, the high end for a need for much substance. Usually IC50 stands for the concentration at which inhibition is half-maximal. A higher IC50 goes with lower potency. Consider `N=C(N)NCCC[C@H](NC(=O)CNC(=O)c1cc(-c2cn(C[C@H]3O[C@@H](O[C@@H]4[C@@H](O)[C@H](N)C[C@H](N)[C@H]4O[C@H]4O[C@H](CN)[C@@H](O)[C@H](O)[C@H]4N)[C@H](O)[C@@H]3O[C@H]3O[C@@H](CN)[C@@H](O)[C@H](O)[C@H]3N)nn2)cc(-c2cn(C[C@H]3O[C@@H](O[C@H]4[C@H](O)[C@@H](N)C[C@@H](N)[C@@H]4O[C@@H]4O[C@@H](CN)[C@H](O)[C@@H](O)[C@@H]4N)[C@H](O)[C@@H]3O[C@H]3O[C@@H](CN)[C@@H](O)[C@H](O)[C@H]3N)nn2)c1)C(N)=O` (stereo in doubt), for which the Ratio IC50 in experiment [1] was 5.3. In addition, the MIC in experiment [2] is 50 µM (≈ 83.1 µg/mL); in [3], 1.6 µM (≈ 2.66 µg/mL); in experiment [9], greater than 50 µM. For the same compound, the result in [4], in experiment [8], in [10], in experiment [11] and in experiment [12] was inactive. Further, the figures for the IC50 in experiment [5] and in experiment [6] were 62 µM and 58 µM, respectively. In [7], the result was Active.
As to `N=C(N)NCCC[C@H](NC(=O)CCCCNC(=O)c1cc(-c2cn(C[C@@H]3O[C@H](O[C@H]4[C@H](O)[C@@H](N)C[C@@H](N)[C@@H]4O[C@H]4O[C@H](CN)[C@@H](O)[C@H](O)[C@H]4N)[C@@H](O)[C@H]3O[C@H]3O[C@@H](CN)[C@@H](O)[C@H](O)[C@H]3N)nn2)cc(-c2cn(C[C@H]3O[C@@H](O[C@@H]4[C@@H](O)[C@H](N)C[C@H](N)[C@H]4O[C@@H]4O[C@@H](CN)[C@H](O)[C@@H](O)[C@@H]4N)[C@H](O)[C@@H]3O[C@@H]3O[C@H](CN)[C@H](O)[C@@H](O)[C@@H]3N)nn2)c1)C(N)=O` (stereo in doubt), in [1], the Ratio IC50 stood at 7.4. Moreover, the MIC in experiment [2] is greater than 50 µM; in experiment [3] it was 3 µM (≈ 5.11 µg/mL); in experiment [9] it was greater than 50 µM. Moreover, the result in [4], in experiment [8], in experiment [10], in experiment [11] and in experiment [12] was inactive. Also, the IC50 in experiment [5] came to 52 µM; in [6], 70 µM. Also, the outcome in experiment [7] was Active.
Consider `N=C(N)NCCC[C@H](NC(=O)CCNC(=O)c1cc(-c2cn(C[C@@H]3O[C@H](O[C@H]4[C@H](O)[C@@H](N)C[C@@H](N)[C@@H]4O[C@H]4O[C@H](CN)[C@@H](O)[C@H](O)[C@H]4N)[C@@H](O)[C@H]3O[C@H]3O[C@@H](CN)[C@@H](O)[C@H](O)[C@H]3N)nn2)cc(-c2cn(C[C@H]3O[C@@H](O[C@@H]4[C@@H](O)[C@H](N)C[C@H](N)[C@H]4O[C@@H]4O[C@@H](CN)[C@H](O)[C@@H](O)[C@@H]4N)[C@H](O)[C@@H]3O[C@@H]3O[C@H](CN)[C@H](O)[C@@H](O)[C@@H]3N)nn2)c1)C(N)=O` (stereo in doubt), for which, in experiment [1], the Ratio IC50 turned out to be 4.7. The figures for the MIC in experiment [2], in [3] and in [9] were 50 µM (≈ 83.8 µg/mL), 0.8 µM (≈ 1.34 µg/mL) and 50 µM (≈ 83.8 µg/mL), respectively. Further, the outcome in [4], in experiment [8], in experiment [10], in experiment [11] and in experiment [12] was inactive. The results for the IC50 in [5] and in experiment [6] were 70 µM and 58 µM, respectively. Further, in [7], the outcome was Active.
On to `N=C(N)NCCC[C@H](NC(=O)CCCCCNC(=O)c1cc(-c2cn(C[C@@H]3O[C@H](O[C@H]4[C@H](O)[C@@H](N)C[C@@H](N)[C@@H]4O[C@H]4O[C@H](CN)[C@@H](O)[C@H](O)[C@H]4N)[C@@H](O)[C@H]3O[C@H]3O[C@@H](CN)[C@@H](O)[C@H](O)[C@H]3N)nn2)cc(-c2cn(C[C@H]3O[C@@H](O[C@@H]4[C@@H](O)[C@H](N)C[C@H](N)[C@H]4O[C@@H]4O[C@@H](CN)[C@H](O)[C@@H](O)[C@@H]4N)[C@H](O)[C@@H]3O[C@@H]3O[C@H](CN)[C@H](O)[C@@H](O)[C@@H]3N)nn2)c1)C(N)=O` (stereo in doubt), for which the Ratio IC50 in [1] came out at 7.2. Moreover, the MIC in experiment [2] was greater than 50 µM; in [3] it was 1.6 µM (≈ 2.75 µg/mL); in experiment [9], greater than 50 µM. Moreover, the result in experiment [4], in experiment [8], in experiment [10], in [11] and in experiment [12] was inactive. Besides, the figures for the IC50 in experiment [5] and in [6] were 54 µM and 68 µM, respectively. In experiment [7], the result was Active.
Turning to `N=C(N)NCCC[C@@H](NC(=O)c1cc(-c2cn(C[C@@H]3O[C@H](O[C@@H]4[C@@H](O)[C@H](N)C[C@H](N)[C@H]4O[C@@H]4O[C@@H](CN)[C@H](O)[C@@H](O)[C@@H]4N)[C@@H](O)[C@H]3O[C@H]3O[C@@H](CN)[C@@H](O)[C@H](O)[C@H]3N)nn2)cc(-c2cn(C[C@H]3O[C@@H](O[C@@H]4[C@@H](O)[C@H](N)C[C@H](N)[C@H]4O[C@@H]4O[C@@H](CN)[C@H](O)[C@@H](O)[C@@H]4N)[C@H](O)[C@@H]3O[C@H]3O[C@@H](CN)[C@@H](O)[C@H](O)[C@H]3N)nn2)c1)C(N)=O` (stereo in doubt), the Ratio IC50 in experiment [1] was determined as 7.4. Besides, the MIC was greater than 50 µM in experiment [2], 3 µM (≈ 4.81 µg/mL) in experiment [3] and greater than 50 µM in experiment [9]. For the same compound, the result in experiment [4], in experiment [8], in experiment [10], in [11] and in experiment [12] was inactive. For the same compound, the IC50 in [5] is 55 µM; in experiment [6] it was 71 µM. In experiment [7], the Activity stood at 30%.
Regarding `N=C(N)NCCC[C@@H](NC(=O)CCCNC(=O)c1cc(-c2cn(C[C@@H]3O[C@H](O[C@@H]4[C@@H](O)[C@H](N)C[C@H](N)[C@H]4O[C@@H]4O[C@@H](CN)[C@H](O)[C@@H](O)[C@@H]4N)[C@@H](O)[C@H]3O[C@@H]3O[C@H](CN)[C@H](O)[C@@H](O)[C@@H]3N)nn2)cc(-c2cn(C[C@H]3O[C@@H](O[C@@H]4[C@@H](O)[C@H](N)C[C@H](N)[C@H]4O[C@@H]4O[C@@H](CN)[C@H](O)[C@@H](O)[C@@H]4N)[C@H](O)[C@@H]3O[C@@H]3O[C@H](CN)[C@H](O)[C@@H](O)[C@@H]3N)nn2)c1)C(N)=O` (stereo in doubt), in experiment [1], the Ratio IC50 amounted to 5.3. The MIC in [2] is greater than 50 µM; in experiment [3] it was 1.6 µM (≈ 2.7 µg/mL); in experiment [9], greater than 50 µM. Moreover, the result in experiment [4], in [8], in [10], in [11] and in experiment [12] was inactive. Moreover, the IC50 was 56 µM in [5] and 52 µM in [6]. Also, in experiment [7], the outcome was Active.
